Substitutions are numbered along the chain they refer to.
These compounds were tested against T1, OR2W1 (Homo sapiens) (UniProt Q9Y3N9). Conditions: stereoisomer not certain.
T1 sequence (whole entry): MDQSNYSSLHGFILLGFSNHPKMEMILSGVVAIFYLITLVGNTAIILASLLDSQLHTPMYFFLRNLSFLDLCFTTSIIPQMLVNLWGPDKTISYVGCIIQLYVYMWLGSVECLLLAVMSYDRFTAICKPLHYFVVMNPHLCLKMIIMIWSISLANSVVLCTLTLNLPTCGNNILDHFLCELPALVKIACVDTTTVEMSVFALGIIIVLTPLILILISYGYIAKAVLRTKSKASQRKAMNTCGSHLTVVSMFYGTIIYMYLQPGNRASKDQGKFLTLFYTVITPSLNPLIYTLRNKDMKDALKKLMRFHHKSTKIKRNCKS
How it was run: (§1)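 Values were gathered from published papers (main text and supplementary material), with extra details requested from the original authors when needed, and checked for typos and inconsistencies. Each receptor–molecule pair is called responsive (active) if the original authors judged the measured signal statistically different from baseline, and non-responsive (inactive) otherwise. Assay methods varied by source, often transient mammalian cell-line luciferase assays. Recorded details include cell line, G-protein, co-transfected protein and tags.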

Row | SMILES | odorant receptor agonist call
1 | OCc1ccco1 | active
2 | Cc1c([N+](=O)[O-])c(C)c([N+](=O)[O-])c(C(C)(C)C)c1[N+](=O)[O-] | inactive
3 | SCc1ccco1 | active
4 | CSSC | inactive
5 | NCC(=O)c1ccccc1 | inactive
6 | C=CCc1ccc(OC)cc1 | active
7 | O=C(O)Cc1ccccc1 | inactive
8 | CCC1CCC(=O)O1 (stereo not given) | inactive
9 | O=c1cc(O)c2ccccc2o1 | inactive
10 | C=CCc1ccccc1 | inactive
11 | CCOC(=O)Cc1ccccc1 | active
12 | O=Cc1ccc2c(c1)OCO2 | active
13 | SCc1ccccc1 | active
14 | C=CCOC(=O)Cc1ccccc1 | active
15 | Cc1ccc(O)c(C)c1 | inactive
16 | COc1ccc(C=O)cc1 | active
17 | C=CCSSCC=C | inactive
18 | O=Cc1ccco1 | inactive
19 | Cc1ccccc1O | inactive

Each compound was assayed on T2, OR2W1. Conditions: stereoisomer not certain.
T2 sequence (whole entry): T1 sequence (whole entry) with D296N
How it was run: as §1

Row | SMILES | odorant receptor agonist call
20 | OCc1ccco1 | active
21 | SCc1ccco1 | active
22 | C=CCc1ccc(OC)cc1 | active
23 | CCOC(=O)Cc1ccccc1 | active
24 | O=Cc1ccc2c(c1)OCO2 | active
25 | SCc1ccccc1 | active
26 | COc1ccc(C=O)cc1 | active
27 | C=CCSSCC=C | active

These compounds were tested on T3, OR2W1. Conditions: stereoisomer not certain.
T3 sequence (whole entry): T1 sequence (whole entry) with M81V
How it was run: as §1

Row | SMILES | odorant receptor agonist call
28 | OCc1ccco1 | inactive
29 | SCc1ccco1 | active
30 | C=CCc1ccc(OC)cc1 | active
31 | CCOC(=O)Cc1ccccc1 | active
32 | O=Cc1ccc2c(c1)OCO2 | active
33 | SCc1ccccc1 | active
34 | COc1ccc(C=O)cc1 | active
35 | C=CCSSCC=C | active

What follows are compounds tested against T4, OR2W3 (Homo sapiens) (UniProt Q7Z3T1). Conditions: stereoisomer not certain.
T4 sequence (whole entry): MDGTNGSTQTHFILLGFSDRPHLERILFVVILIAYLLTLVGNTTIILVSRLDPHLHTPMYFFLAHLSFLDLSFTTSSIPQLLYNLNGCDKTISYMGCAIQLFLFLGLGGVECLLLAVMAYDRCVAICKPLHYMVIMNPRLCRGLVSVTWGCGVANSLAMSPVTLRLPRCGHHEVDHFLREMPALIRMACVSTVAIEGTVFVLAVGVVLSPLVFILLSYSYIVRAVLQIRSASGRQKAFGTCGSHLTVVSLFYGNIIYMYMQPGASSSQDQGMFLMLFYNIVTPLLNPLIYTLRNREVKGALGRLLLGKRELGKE
How it was run: as §1

Row | SMILES | odorant receptor agonist call
36 | Cc1c([N+](=O)[O-])c(C)c([N+](=O)[O-])c(C(C)(C)C)c1[N+](=O)[O-] | inactive
37 | Cc1cccc(C)c1 | inactive
38 | C=CCOC(=O)Cc1ccccc1 | inactive
39 | COc1ccc(C=O)cc1 | inactive

What follows are compounds tested against T5, OR3A1 (Homo sapiens) (UniProt P47881). Conditions: stereoisomer not certain.
T5 sequence (whole entry): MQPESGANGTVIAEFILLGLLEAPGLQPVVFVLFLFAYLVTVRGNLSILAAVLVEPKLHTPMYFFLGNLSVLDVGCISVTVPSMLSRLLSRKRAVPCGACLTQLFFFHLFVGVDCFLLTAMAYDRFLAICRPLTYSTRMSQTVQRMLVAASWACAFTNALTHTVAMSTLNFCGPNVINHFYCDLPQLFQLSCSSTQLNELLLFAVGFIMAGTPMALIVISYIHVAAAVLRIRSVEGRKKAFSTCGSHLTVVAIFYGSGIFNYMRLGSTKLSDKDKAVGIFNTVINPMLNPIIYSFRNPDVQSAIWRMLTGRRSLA
How it was run: as §1

Row | SMILES | odorant receptor agonist call
40 | Cc1c([N+](=O)[O-])c(C)c([N+](=O)[O-])c(C(C)(C)C)c1[N+](=O)[O-] | inactive
41 | C=CCc1ccc2c(c1)OCO2 | inactive
42 | CC(C=O)Cc1ccc2c(c1)OCO2 (stereo not given) | active
43 | CC(=O)C=Cc1ccc2c(c1)OCO2 | active
44 | O=Cc1ccc2c(c1)OCO2 | inactive
45 | C=CCOC(=O)Cc1ccccc1 | inactive

— the M2OR odorant receptor database
